# Data: ChEMBL document CHEMBL1255227, “Novel pyridylmethylamines as highly selective 5-HT(1A) superagonists” (J Med Chem, 2010)
# Experiments:
# [1] = Displacement of [3H]WAY-100635 from 5-HT1A receptor in pig cortex membranes; type: cell membranes, Sus scrofa
# [2] = molecular target: T1, 5-hydroxytryptamine receptor 1A (Homo sapiens, UniProt P08908); experiment: Intrinsic activity at human 5-HT1A receptor expressed in CHO cells assessed as increase of serotonin-induced [35S]GTPgammaS binding; type: functional, cell-based
# T1 sequence (P08908 whole entry): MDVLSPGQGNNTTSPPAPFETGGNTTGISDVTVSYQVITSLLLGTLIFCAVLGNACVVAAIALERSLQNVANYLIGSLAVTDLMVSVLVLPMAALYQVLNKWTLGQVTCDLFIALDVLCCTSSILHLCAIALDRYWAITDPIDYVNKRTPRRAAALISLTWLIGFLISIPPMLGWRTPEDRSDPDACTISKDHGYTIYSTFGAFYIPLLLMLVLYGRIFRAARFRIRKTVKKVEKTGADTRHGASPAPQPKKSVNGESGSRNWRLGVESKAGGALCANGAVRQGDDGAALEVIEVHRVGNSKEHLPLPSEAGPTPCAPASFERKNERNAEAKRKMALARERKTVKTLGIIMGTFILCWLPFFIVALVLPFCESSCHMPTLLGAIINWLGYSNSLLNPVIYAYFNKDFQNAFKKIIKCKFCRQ
# How it was run: (§1)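 Membranes from CHO cells stably expressing human 5-HT1A were incubated with 0.1 nM [35S]GTPγS and test compound at eight concentrations (0.01-10000 nM), in hexaduplicate. Values come from a mean curve of four experiments. Emax is expressed relative to the maximal serotonin effect.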
# [3] = molecular target: T2, 5-hydroxytryptamine receptor 1A (Homo sapiens) (UniProt P08908); experiment: Intrinsic activity at human 5-HT1A receptor expressed in CHO cells assessed as increase of serotonin-induced [35S]GTPgammaS binding relative to serotonin; type: functional, cell-based; how it was run: as §1
# T2 sequence (whole entry): T1 sequence (P08908 whole entry)
smiles,measurement,setting,value
Cc1ccc(CNCC2(F)CCN(C(=O)c3ccc4[nH]ccc4c3)CC2)nc1,Ki,[1],0.38 µM
same,EC50,[2],0.1 µM
same,Emax,[3],94%
Cc1ccc(CNCC2(F)CCN(C(=O)c3ccc[nH]3)CC2)nc1,Ki,[1],0.66 µM
COc1c(C(=O)N2CCC(F)(CNCc3ccc(C)cn3)CC2)csc1Br,Ki,[1],0.017 µM
same,EC50,[2],0.062 µM
same,Emax,[3],95%
Cc1ccc(CNCC2(F)CCN(C(=O)c3cc(Br)c(Br)o3)CC2)nc1,Ki,[1],0.0089 µM
Cc1ccc(CNCC2(F)CCN(C(=O)c3ccc4[nH]cnc4c3)CC2)nc1,Ki,[1],3.5 µM
Cc1ccc(CNCC2(F)CCN(C(=O)c3coc(Br)c3)CC2)nc1,Ki,[1],0.026 µM
Cc1ccc(CNCC2(F)CCN(C(=O)c3cc4ccccc4[te]3)CC2)nc1,Ki,[1],0.051 µM
same,EC50,[2],0.036 µM
same,Emax,[3],46%
Cc1ccc(CNCC2(F)CCN(C(=O)c3ccc4[nH]nnc4c3)CC2)nc1,Ki,[1],0.91 µM
Cc1ccc(CNCC2(F)CCN(C(=O)c3sccc3Br)CC2)nc1,Ki,[1],0.032 µM
same,EC50,[2],0.02 µM
same,Emax,[3],104%
Cc1ccc(CNCC2(F)CCN(C(=O)c3cc4ccccc4s3)CC2)nc1,Ki,[1],0.19 µM
same,EC50,[2],0.24 µM
same,Emax,[3],116%
Cc1ccc(CNCC2(F)CCN(C(=O)c3sc(Br)c4c3OCCO4)CC2)nc1,Ki,[1],0.032 µM
same,EC50,[2],0.063 µM
same,Emax,[3],102%
Cc1ccc(CNCC2(F)CCN(C(=O)C3CCc4ccccc4C3)CC2)nc1 (stereo not drawn),Ki,[1],0.16 µM
Cc1ccc(CNCC2(F)CCN(C(=O)c3ccc4ccccc4c3)CC2)nc1,Ki,[1],0.015 µM
same,EC50,[2],0.052 µM
same,Emax,[3],110%
Cc1ccc(CNCC2(F)CCN(C(=O)C34CC5CC(CC(C5)C3)C4)CC2)nc1,Ki,[1],0.017 µM
same,EC50,[2],0.011 µM
same,Emax,[3],98%
Cc1ccc(CNCC2(F)CCN(C(=O)C34CC5CC(CC(Cl)(C5)C3)C4)CC2)nc1,Ki,[1],0.092 µM
same,EC50,[2],0.048 µM
same,Emax,[3],91%
Cc1ccc(CNCC2(F)CCN(C(=O)C34CC5CC(C3)CC(C(F)(F)C(F)C(F)(F)F)(C5)C4)CC2)nc1 (stereo not drawn),Ki,[1],1.3 µM
Cc1ccc(CNCC2(F)CCN(C(=O)c3ccccc3)CC2)nc1,Ki,[1],0.015 µM
same,EC50,[2],0.013 µM
same,Emax,[3],96%
CSc1ccc(C(=O)N2CCC(F)(CNCc3ccc(C)cn3)CC2)s1,Ki,[1],0.018 µM
same,EC50,[2],0.054 µM
same,Emax,[3],91%
Cc1ccc(CNCC2(F)CC3CCC(C2)N3C(=O)c2ccccc2)nc1 (stereo not drawn),Ki,[1],0.34 µM
Cc1ccc(CNCC2(F)CCN(C(=O)C34CC5CC(CC(Br)(C5)C3)C4)CC2)nc1,Ki,[1],0.12 µM
Cc1ccc(CNCC2(F)CC3CCC(C2)N3C(=O)c2ccsc2)nc1 (stereo not drawn),Ki,[1],0.26 µM
Cc1ccc(CNCC2(F)CCN(C(=O)C34CC5CC(CC(O)(C5)C3)C4)CC2)nc1,Ki,[1],1.3 µM
same,EC50,[2],0.6 µM
same,Emax,[3],90%
Cc1ccc(CNC[C@@]2(O)C[C@H]3CC[C@@H](C2)N3C(=O)c2ccccc2)nc1 (stereo in doubt; 34) [listing 1 of 2 here],Ki,[1],0.1 µM
same,EC50,[2],0.27 µM
Cc1ccc(CNC[C@@]2(O)C[C@H]3CCC[C@@H](C2)N3C(=O)c2ccccc2)nc1 (stereo in doubt; 43),Ki,[1],1.6 µM
Cc1ccc(CNCC2(O)CC3CCC(C2)N3C(=O)c2ccc(F)c(Cl)c2)nc1 (stereo not drawn),Ki,[1],0.017 µM
same,EC50,[2],0.018 µM
same,Emax,[3],121%
Cc1ccc(CNCC2(F)CCN(C(=O)c3cccc(-c4ccccc4)c3)CC2)nc1,Ki,[1],0.069 µM
Cc1ccc(CNCC2(F)CCN(C(=O)c3sccc3-n3cccc3)CC2)nc1,Ki,[1],0.36 µM
COc1c(C(=O)N2CCC(F)(CNCc3ccc(C)cn3)CC2)csc1Cl,Ki,[1],0.018 µM
same,EC50,[2],0.05 µM
same,Emax,[3],102%
Cc1ccc(CNCC2(F)CCN(C(=O)c3cc(C)cs3)CC2)nc1,Ki,[1],0.0083 µM
same,EC50,[2],0.02 µM
same,Emax,[3],101%
Cc1ccc(CNC[C@@]2(O)C[C@H]3CC[C@@H](C2)N3C(=O)c2ccccc2)nc1 (stereo in doubt; 38) [listing 1 of 2 here],Emax,[3],< 10%
Cc1ccc(CNCC2(F)CCN(C(=O)c3sccc3Cl)CC2)nc1,Ki,[1],0.025 µM
same,EC50,[2],0.03 µM
same,Emax,[3],99%
Cc1ccc(CNCC2(O)CC3CCC(C2)N3C(=O)c2ccsc2)nc1 (stereo not drawn),Ki,[1],0.043 µM
same,EC50,[2],0.032 µM
same,Emax,[3],101%
Cc1ccc(CNC[C@@]2(O)C[C@H]3CC[C@@H](C2)N3C(=O)c2ccccc2)nc1 (stereo in doubt; 38) [listing 2 of 2 here],Ki,[1],0.063 µM
Cc1ccc(CNCC2(F)CCN(C(=O)c3cc4ccccc4o3)CC2)nc1,Ki,[1],0.064 µM
same,EC50,[2],0.034 µM
same,Emax,[3],87%
Cc1ccc(CNCC2(F)CCN(C(=O)c3cc4ccccc4[nH]3)CC2)nc1,Ki,[1],0.094 µM
Cc1ccc(CNCC2(O)CCN(C(=O)c3ccsc3)CC2)nc1,Ki,[1],0.12 µM
COc1cscc1C(=O)N1CCC(F)(CNCc2ccc(C)cn2)CC1,Ki,[1],0.056 µM
same,EC50,[2],0.099 µM
same,Emax,[3],93%
Cc1ccc(CNCC2(F)CCN(C(=O)c3cnn4ccccc34)CC2)nc1,Ki,[1],0.093 µM
same,EC50,[2],0.31 µM
same,Emax,[3],96%
CCC12CC3CC(C1)CC(C(=O)N1CCC(F)(CNCc4ccc(C)cn4)CC1)(C3)C2,Ki,[1],0.029 µM
Cc1ccc(CNCC2(F)CCN(C(=O)c3scc4c3CCCC4)CC2)nc1,Ki,[1],0.02 µM
same,EC50,[2],0.086 µM
same,Emax,[3],104%
Cc1ccc(CNCC2(F)CCN(C(=O)c3cc4ccccn4n3)CC2)nc1,Ki,[1],0.18 µM
same,EC50,[2],0.093 µM
same,Emax,[3],80%
Cc1ccc(CNCC2(F)CCN(C(=O)c3ccc(-c4ccccc4)s3)CC2)nc1,Ki,[1],0.5 µM
Cc1ccc(CNCC2(F)CCN(C(=O)c3cc4ccsc4s3)CC2)nc1,Ki,[1],0.046 µM
same,EC50,[2],0.039 µM
same,Emax,[3],103%
Cc1ccc(CNCC2(F)CCN(C(=O)C34CC5CC(CC3C5)C4)CC2)nc1,Ki,[1],0.011 µM
same,EC50,[2],0.047 µM
same,Emax,[3],96%
Cc1ccc(CNCC2(F)CCN(C(=O)c3ccc(-c4ccccc4)cc3)CC2)nc1,Ki,[1],0.3 µM
Cc1ccc(CNCC2(F)CCN(C(=O)C34CC5CC(C)(CC(Br)(C5)C3)C4)CC2)nc1 (stereo not drawn),Ki,[1],0.46 µM
Cc1ccc(CNCC2(F)CCN(C(=O)c3ccc(Cl)s3)CC2)nc1,Ki,[1],0.021 µM
same,EC50,[2],0.046 µM
same,Emax,[3],101%
Cc1ccc(CNCC2(F)CCN(C(=O)c3cc[nH]n3)CC2)nc1,Ki,[1],0.91 µM
Cc1ccc(CNCC2(F)CCN(C(=O)c3ccsc3)CC2)nc1,Ki,[1],0.027 µM
same,EC50,[2],0.012 µM
same,Emax,[3],95%
Cc1ccc(CNC[C@@]2(O)C[C@H]3CCC[C@@H](C2)N3C(=O)c2ccccc2)nc1 (stereo in doubt; 41),Ki,[1],0.15 µM
Cc1ccc(CNCC2(F)CCN(C(=O)c3sccc3C)CC2)nc1,Ki,[1],0.026 µM
same,EC50,[2],0.035 µM
same,Emax,[3],96%
Cc1ccc(CNCC2(O)CCN(C(=O)c3ccccc3)CC2)nc1,Ki,[1],0.079 µM
Cc1ccc(CNCC2(F)CCN(C(=O)c3ccc(C)s3)CC2)nc1,Ki,[1],0.014 µM
same,EC50,[2],0.042 µM
same,Emax,[3],104%
Cc1ccc(CNCC2(F)CCN(C(=O)c3ccc(-c4ccccn4)s3)CC2)nc1,Ki,[1],0.47 µM
Cc1ccc(CNCC2(O)CCN(C(=O)c3ccc(F)c(Cl)c3)CC2)nc1,Ki,[1],0.011 µM
same,EC50,[2],0.0066 µM
same,Emax,[3],109%
Cc1ccc(CNCC2(F)CCN(C(=O)C34CCCC(CCC3)C4)CC2)nc1,Ki,[1],0.019 µM
same,EC50,[2],0.026 µM
same,Emax,[3],96%
Cc1ccc(CNCC2(F)CCN(C(=O)C34CC5CC(C)(CC(C)(C5)C3)C4)CC2)nc1,Ki,[1],0.47 µM
Cc1ccc(CNCC2(F)CCN(C(=O)c3ccccc3-c3ccccc3)CC2)nc1,Ki,[1],0.33 µM
Cc1ccc(CNCC2(F)CCN(C(=O)c3sc4sccc4c3Cl)CC2)nc1,Ki,[1],0.025 µM
same,EC50,[2],0.059 µM
same,Emax,[3],97%
Cc1ccc(CNCC2(F)CCN(C(=O)c3ccc(-c4cccs4)s3)CC2)nc1,Ki,[1],0.42 µM
Cc1ccc(CNCC2(F)CCN(C(=O)c3ccc(Br)s3)CC2)nc1,Ki,[1],0.019 µM
same,EC50,[2],0.03 µM
same,Emax,[3],95%
Cc1ccc(CNCC2(F)CCN(C(=O)c3ccc(F)s3)CC2)nc1,Ki,[1],0.035 µM
Cc1ccc(CNCC2(F)CCN(C(=O)c3ccoc3)CC2)nc1,Ki,[1],0.182 µM
same,EC50,[2],0.24 µM
same,Emax,[3],99%
Cc1ccc(CNCC2(F)CCN(C(=O)c3cc(Br)c(Br)s3)CC2)nc1,Ki,[1],0.0048 µM
Cc1ccc(CNCC2(F)CCN(C(=O)c3cc4cc(Br)ccc4s3)CC2)nc1,Ki,[1],0.22 µM
Cc1ccc(CN(C)CC2(F)CCN(C(=O)c3ccc(F)c(Cl)c3)CC2)nc1,Ki,[1],0.074 µM
same,EC50,[2],0.0086 µM
same,Emax,[3],77%
Cc1ccc(CNCC2(F)CCN(C(=O)c3ccsc3Br)CC2)nc1,Ki,[1],0.016 µM
Cc1ccc(CNCC2(F)CC3CCC(C2)N3C(=O)c2ccc(F)c(Cl)c2)nc1 (stereo not drawn),Ki,[1],0.11 µM
Cc1ccc(CNCC2(F)CCN(C(=O)c3ccc(-c4csc(C)n4)s3)CC2)nc1,Ki,[1],0.45 µM
Cc1ccc(CNC[C@@]2(O)C[C@H]3CC[C@@H](C2)N3C(=O)c2ccccc2)nc1 (stereo in doubt; 34) [listing 2 of 2 here],Emax,[3],113%
Cc1ccc(CNCC2(F)CCN(C(=O)c3cc4sccc4s3)CC2)nc1,Ki,[1],0.037 µM
same,EC50,[2],0.13 µM
same,Emax,[3],100%
Cc1ccc(CNCC2(F)CCN(C(=O)c3cc4ccc3CCc3ccc(cc3)CC4)CC2)nc1,Ki,[1],0.32 µM
